Data reported in ChEMBL document CHEMBL1145820, “Design, synthesis, and evaluation of novel boronic-chalcone derivatives as antitumor agents” (J Med Chem, 2003).

Tests used:
Assay type in all cases: functional, cell-based
[1] = system: MDA-MB-231; assay: Inhibitory activity against MDA-MB-231 human breast cell line
Procedure, shortened: (§1)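 Cells kept in DMEM with 5% FBS, 2 mM glutamine and penicillin/streptomycin at 37 °C, 5% CO2. Cells plated and attached for 24 h, then exposed to 0.5-100 µM compound (10 mM DMSO stocks) for 96 h in quadruplicate wells. MTT (1 mg/mL, serum-free medium) was added for 4 h, formazan dissolved in DMSO:ethanol 1:1, and A540 read. IC50 taken from log plots of percent of control; two runs.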

[2] = system: MDA-MB-435; assay: Inhibitory activity against MDA-MB-435 human breast cell line
Procedure, shortened: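 Cells kept in IMEM with 5% FBS and 2 mM glutamine at 37 °C, 5% CO2. After 24 h attachment, cells were exposed in quadruplicate wells to 0.5-100 µM compound (10 mM DMSO stocks) for 96 h. Read-out was MTT (1 mg/mL, 4 h), with formazan dissolved in DMSO:ethanol and absorbance at 540 nm. IC50 came from log plots of percent of control vs concentration; assayed twice.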

[3] = system: MCF-10A; assay: Inhibitory activity against MCF-10A human breast cell line
[4] = system: MCF-12A; assay: Inhibitory activity against MCF-12A human breast cell line
[5] = system: MCF7; assay: Inhibitory activity against Wt-MCF7 human breast cell line; procedure, shortened: as §1

IC50 [1] [µM] | IC50 [2] [µM] | IC50 [4] [µM] | IC50 [5] [µM] | SMILES | IC50 [3] [µM]
9 | 9 | 15 | 13 | O=C(O)COc1ccc(C(=O)/C=C/c2ccc(Cl)c(Cl)c2)cc1 | 13
8 | 4 | 15 | 5.5 | O=C(/C=C/c1ccc(B(O)O)cc1)c1ccc(Cl)c(Cl)c1 | 18
44 | 18 | 38 | 9 | O=C(O)COc1ccc(C(=O)/C=C/c2ccc(I)cc2)cc1 | 44
18 | 13 | 28 | 15 | O=C(O)COc1ccc(/C=C/C(=O)c2ccc(Cl)c(Cl)c2)cc1 | 12
9.5 | 3.5 | 11 | 5 | O=C(/C=C/c1ccc(Cl)c(Cl)c1)c1ccc(B(O)O)cc1 | 18

The next lines start with the compound.

SMILES | IC50 [1] [µM] | IC50 [2] [µM] | IC50 [4] [µM] | IC50 [5] [µM] | IC50 [3] [µM]
O=C(/C=C/c1ccc(I)cc1)c1ccc(OCB(O)O)cc1 | 11 | 18 | 100 | 9.5 | 38
O=C(/C=C/c1ccc(I)cc1)c1ccc(O)cc1 | 8 | 4.5 | 30 | 7 | 15
O=C(/C=C/c1ccc(I)cc1)c1ccc(B(O)O)cc1 | 8.8 | 10 | 63 | 7 | 75
O=C(/C=C/c1ccc(F)c(Cl)c1)c1ccc(B(O)O)cc1 | 8.5 | 16 | 22 | 6 | 25
O=C(/C=C/c1ccc(F)c(Br)c1)c1ccc(B(O)O)cc1 | 9.5 | 8.8 | 38 | 8.5 | 17
O=C(/C=C/c1ccc(F)c(F)c1)c1ccc(B(O)O)cc1 | 8.8 | 8.8 | 39 | 7.8 | 18
O=C(/C=C/c1ccc(B(O)O)cc1)c1ccc[nH]1 | 23 | 15 | 60 | 19 | 38
O=C(/C=C/c1ccccc1)c1ccc[nH]1 | 15 | 15 | 38 | 9 | 63
